Results collected from several papers.
Adora2a: Adenosine receptor A2a (Adora2a, Rattus norvegicus, UniProt P30543)
Sterol carrier protein 2: Sterol carrier protein 2 (Aedes aegypti, UniProt Q86PR3)

Structure (SMILES)	target	assay	conditions	quantity	value
CCCN1CCN(c2ccc(-c3cncc(Cl)c3N3CCC4(CCNC4=O)CC3)cc2)CC1	E3 ubiquitin-protein ligase NEDD4 (Homo sapiens, UniProt P46934)	cell-free assay	lysate	Kd	18400 nM
Cc1cnc(-c2ccc(-c3ccc(NC(=O)Nc4c(F)cc(F)cc4F)cc3F)c3c2C(=O)NC3)[nH]1	BDNF/NT-3 growth factors receptor (NTRK2, Homo sapiens, UniProt Q16620)	binding, competition with immobilised ligand		Kd	4.5 nM
CCCS(=O)(=O)Nc1ccc(F)c(C(=O)c2c[nH]c3ncc(-c4ccc(Cl)cc4)cc23)c1F	Mitogen-activated protein kinase kinase kinase 20, non-phosphorylated (MAP3K20, Homo sapiens, UniProt Q9NYL2)	binding, ITC		Kd	29 nM
CCCCCC(C)N1CCCn2c1nc1c2c(=O)n(C)c(=O)n1C (centres unmarked)	Adora2a	ligand displacement, radioligand	cell membranes	Ki	2380 nM
Cc1cc(Nc2cc3ncccc3c(N[C@@H]3C[C@H]4CC[C@@H](C3)N4CCC#N)n2)n[nH]1	Mitogen-activated protein kinase kinase kinase 9 (MAP3K9, Homo sapiens, UniProt P80192)	binding, competition with immobilised ligand		Kd	54 nM
O=C1/C(=C/c2ccco2)CCC/C1=C\c1ccco1	Sterol carrier protein 2	ligand displacement, fluorescence		EC50	62900 nM
CCCCCCCCCCCCCCCC(=O)OC[C@H](COP(=O)(O)OC1[C@H](O)[C@H](O)C(OP(=O)(O)O)[C@H](O)[C@H]1O)OC(=O)CCCCCCCCCCCCCCC (some centres unmarked)	SHC-transforming protein 1 (Homo sapiens, UniProt P29353)	binding, fluorescence		Kd	4100 nM
N[C@@H](CCC(=O)O)C(=O)O	Metabotropic glutamate receptor 4 (Grm4, Rattus norvegicus, UniProt P31423)	ion flux, agonist		EC50	7900 nM
O=C(/C=C/c1ccc(O)cc1)/C=C/c1ccc(O)cc1	Sterol carrier protein 2	ligand displacement, fluorescence		EC50	2380 nM
C=CN1CCCn2c1nc1c2c(=O)n(C)c(=O)n1C	Adora2a	ligand displacement, radioligand	cell membranes	Ki	> 25000 nM
CN1CCN(c2ccc(Nc3ncc4cc(C#N)c(=O)n(C5CCCC5)c4n3)cc2)CC1	Calcium/calmodulin-dependent protein kinase type II subunit delta (CAMK2D, Homo sapiens, UniProt Q13557)	enzyme activity, inhibitor		IC50	1600 nM
